Measured values from ChEMBL document CHEMBL4382240, “Discovery of novel 2,5-dihydroxyterephthalamide derivatives as multifunctional agents for the treatment of Alzheimer's disease” (Bioorg Med Chem, 2018).
Calls of active or inactive are those of the source. The rule behind the calls is not given here.

Experiments:
[1] = Antioxidant activity assessed as trolox equivalent of APPH-induced radical scavenging activity at 5 uM preincubated for 15 mins followed by AAPH addition measured every minute for 90 mins by ORAC fluorescein assay; assay type: functional
Summary of the method: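 ORAC-FL in 75 mM phosphate buffer, pH 7.4. Fluorescein (150 nM final) and sample (tested at 1–10 µM) incubated 15 min at 37 °C. AAPH (12 mM final) then added, and fluorescence (ex 485/em 535 nm) read every minute for 90 min. Trolox standard 1–8 µM; result expressed as µM Trolox equivalent per µM compound. Duplicate wells; three independent experiments.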

[2] = Cytotoxicity against […] cells assessed as decrease in cell viability up to 10 uM preincubated for 30 mins followed by LPS stimulation and measured after 24 hrs by MTT assay; assay type: cell-based
Summary of the method: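 BV-2 cells grown 24 h, then treated with compound (0.5, 2.5, 10.0 µM) for 30 min, with or without LPS (1.0 µg/mL), for a further 24 h. MTT (5 mg/mL) added for 4 h, formazan dissolved in DMSO, A490 read. Viability given as percent of untreated cells. Triplicate wells; three independent experiments.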

[3] = Effect on TNFalpha release in […] cells up to 10 uM after 24 hrs by ELISA; assay type: ADME, cell-based
Summary of the method: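 BV-2 cells exposed to compound up to 10 µM with no added LPS. TNF-α in the medium measured by ELISA. Mean ± SD of three independent experiments.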

[4] = Effect on NO release in […] cells up to 10 uM after 24 hrs by Griess reagent based assay; assay type: ADME, cell-based
Summary of the method: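 BV-2 cells in DMEM treated with compound alone, without LPS, up to 10 µM. Nitrite in culture supernatant measured by Griess reagent (A540) against a NaNO2 standard curve. Mean ± SD of three independent experiments.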

[5] = Metal chelating activity assessed as compound-Fe2+ complex formation at 37.5 uM after 30 mins by UV spectrometry method
Summary of the method: (§1)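 Compound and metal salt (CuCl2, ZnCl2, FeSO4 or AlCl3), each 37.5 µM final in methanol, incubated 30 min at room temperature. UV-vis spectra recorded from 200 to 600 nm and compared with the compound alone.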

[6] = biological target: Butyrylcholinesterase (Rattus norvegicus, UniProt Q9JKC1); assay: Inhibition of rat serum BuChE using butyrylthiocholine iodide as substrate after 15 mins by Ellman's method; assay type: ADME
Sequence of Butyrylcholinesterase (Q9JKC1 whole entry): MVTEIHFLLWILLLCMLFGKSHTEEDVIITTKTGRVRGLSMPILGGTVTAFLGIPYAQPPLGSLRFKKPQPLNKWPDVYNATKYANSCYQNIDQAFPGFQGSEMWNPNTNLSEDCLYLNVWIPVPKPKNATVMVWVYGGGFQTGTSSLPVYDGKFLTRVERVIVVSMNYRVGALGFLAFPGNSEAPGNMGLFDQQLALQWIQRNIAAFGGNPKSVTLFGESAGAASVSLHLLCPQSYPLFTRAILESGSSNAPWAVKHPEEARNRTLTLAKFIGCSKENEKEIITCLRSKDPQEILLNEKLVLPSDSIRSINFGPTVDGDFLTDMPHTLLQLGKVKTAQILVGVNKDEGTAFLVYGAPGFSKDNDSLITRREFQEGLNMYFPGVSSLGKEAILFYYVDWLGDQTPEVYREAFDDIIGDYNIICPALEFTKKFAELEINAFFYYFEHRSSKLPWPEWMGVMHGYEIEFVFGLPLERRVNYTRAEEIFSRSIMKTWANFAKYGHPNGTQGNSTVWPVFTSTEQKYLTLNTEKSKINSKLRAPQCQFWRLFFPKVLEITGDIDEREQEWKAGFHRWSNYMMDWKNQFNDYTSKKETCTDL

[7] = biological target: T1, Amyloid-beta precursor protein (Homo sapiens, UniProt P05067); assay: Inhibition of human amyloid beta (1 to 42) self-induced aggregation after 24 hrs by Thioflavin T based fluorometric assay
T1 sequence (P05067 whole entry): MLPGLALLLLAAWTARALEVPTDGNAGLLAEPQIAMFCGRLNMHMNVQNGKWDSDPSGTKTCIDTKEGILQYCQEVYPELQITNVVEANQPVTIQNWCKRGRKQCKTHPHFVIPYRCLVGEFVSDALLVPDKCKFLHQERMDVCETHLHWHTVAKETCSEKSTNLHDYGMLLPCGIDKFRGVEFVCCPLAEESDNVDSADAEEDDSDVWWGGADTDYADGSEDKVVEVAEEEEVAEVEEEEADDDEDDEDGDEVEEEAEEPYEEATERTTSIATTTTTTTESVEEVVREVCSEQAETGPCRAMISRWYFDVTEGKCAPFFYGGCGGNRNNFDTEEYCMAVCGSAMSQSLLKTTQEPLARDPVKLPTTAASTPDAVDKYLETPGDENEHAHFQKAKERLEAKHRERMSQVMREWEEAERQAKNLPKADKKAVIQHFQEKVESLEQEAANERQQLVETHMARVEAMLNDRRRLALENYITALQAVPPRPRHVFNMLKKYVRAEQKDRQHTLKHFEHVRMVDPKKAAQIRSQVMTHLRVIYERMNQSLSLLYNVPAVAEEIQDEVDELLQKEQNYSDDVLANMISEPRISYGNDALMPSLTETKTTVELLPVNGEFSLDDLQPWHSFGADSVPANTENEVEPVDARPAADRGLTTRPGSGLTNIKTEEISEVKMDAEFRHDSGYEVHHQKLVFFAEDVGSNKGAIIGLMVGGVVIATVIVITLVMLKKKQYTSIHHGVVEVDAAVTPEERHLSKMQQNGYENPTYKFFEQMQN
Summary of the method: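 Self-induced Aβ1-42 aggregation (25 µM peptide) in phosphate buffer, pH 7.4, for 24 h at 37 °C with varying compound concentrations. Aggregation read by ThT fluorescence (5 µM ThT, glycine-NaOH pH 8.5).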

[8] = Disaggregation of Cu2+ induced preformed fibrils of human amyloid beta (1 to 42) at 25 uM after 24 hrs by Thioflavin T based fluorometric assay relative to control
Summary of the method: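 Aβ1-42 (25 µM) with Cu2+ (25 µM) in HEPES buffer pre-aggregated 24 h at 37 °C. Compound (25 µM) then added for a further 24 h at 37 °C. Fibril content measured by ThT fluorescence (glycine-NaOH, pH 8.5). Triplicate; three independent experiments.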

[9] = organism: Homo sapiens; assay: Anti-inflammatory activity in […] cells assessed as inhibition of LPS-stimulated NO release preincubated for 30 mins followed by LPS stimulation and measured after 24 hrs by Griess reagent based assay; assay type: functional, cell-based
[10] = Metal chelating activity assessed as mole fraction of compound required to show 1:2 stoichiometry for compound -Cu2+ complex at 37.5 uM after 30 mins by UV spectrometry method
Summary of the method: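 Molar-ratio titration in methanol: compound fixed at 37.5 µM final, CuCl2 varied from 3.75 to 150 µM final. Spectra corrected by subtracting CuCl2 and compound alone. Absorbance at 274 nm plotted against mole fraction; stoichiometry taken from where the straight lines intersect.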

[11] = biological target: Acetylcholinesterase (Electrophorus electricus, UniProt O42275); assay: Inhibition of electric eel AChE using acetylthiocholine iodide as substrate after 15 mins by Ellman's method
Sequence of Acetylcholinesterase (Electrophorus electricus, UniProt O42275) (O42275 whole entry): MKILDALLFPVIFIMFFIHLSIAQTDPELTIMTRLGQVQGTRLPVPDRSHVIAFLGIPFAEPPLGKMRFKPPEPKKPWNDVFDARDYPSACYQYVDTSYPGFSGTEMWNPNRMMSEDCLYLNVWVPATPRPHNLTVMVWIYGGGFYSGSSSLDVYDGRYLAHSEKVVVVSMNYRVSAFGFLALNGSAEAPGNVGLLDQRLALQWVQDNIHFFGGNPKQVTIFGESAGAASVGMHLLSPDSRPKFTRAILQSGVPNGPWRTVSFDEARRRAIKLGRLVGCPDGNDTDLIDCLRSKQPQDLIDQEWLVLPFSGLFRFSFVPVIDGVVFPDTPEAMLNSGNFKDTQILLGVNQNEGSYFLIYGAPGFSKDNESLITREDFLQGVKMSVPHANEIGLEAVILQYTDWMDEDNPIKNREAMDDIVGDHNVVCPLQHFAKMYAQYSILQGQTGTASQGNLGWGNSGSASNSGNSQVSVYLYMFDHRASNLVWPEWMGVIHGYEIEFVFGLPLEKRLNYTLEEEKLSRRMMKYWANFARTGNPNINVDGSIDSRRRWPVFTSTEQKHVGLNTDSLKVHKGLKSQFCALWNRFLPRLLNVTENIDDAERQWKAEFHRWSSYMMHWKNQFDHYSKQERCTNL

[12] = biological target: T1, Amyloid-beta precursor protein; assay: Inhibition of human amyloid beta (1 to 42) self-induced aggregation at 25 uM after 24 hrs by Thioflavin T based fluorometric assay relative to control
Summary of the method: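 Aβ1-42 (25 µM final) incubated with compound (25 µM final) in 50 mM phosphate buffer, pH 7.4, for 24 h at 37 °C under a sealing film. ThT (5 µM) in 50 mM glycine-NaOH, pH 8.5, then added and fluorescence measured. Triplicate; mean ± SD of three independent experiments.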

[13] = biological target: T2, Acetylcholinesterase (Rattus norvegicus, UniProt P37136); assay: Inhibition of rat cortex AChE using acetylthiocholine iodide as substrate after 15 mins by Ellman's method
T2 sequence (P37136 whole entry): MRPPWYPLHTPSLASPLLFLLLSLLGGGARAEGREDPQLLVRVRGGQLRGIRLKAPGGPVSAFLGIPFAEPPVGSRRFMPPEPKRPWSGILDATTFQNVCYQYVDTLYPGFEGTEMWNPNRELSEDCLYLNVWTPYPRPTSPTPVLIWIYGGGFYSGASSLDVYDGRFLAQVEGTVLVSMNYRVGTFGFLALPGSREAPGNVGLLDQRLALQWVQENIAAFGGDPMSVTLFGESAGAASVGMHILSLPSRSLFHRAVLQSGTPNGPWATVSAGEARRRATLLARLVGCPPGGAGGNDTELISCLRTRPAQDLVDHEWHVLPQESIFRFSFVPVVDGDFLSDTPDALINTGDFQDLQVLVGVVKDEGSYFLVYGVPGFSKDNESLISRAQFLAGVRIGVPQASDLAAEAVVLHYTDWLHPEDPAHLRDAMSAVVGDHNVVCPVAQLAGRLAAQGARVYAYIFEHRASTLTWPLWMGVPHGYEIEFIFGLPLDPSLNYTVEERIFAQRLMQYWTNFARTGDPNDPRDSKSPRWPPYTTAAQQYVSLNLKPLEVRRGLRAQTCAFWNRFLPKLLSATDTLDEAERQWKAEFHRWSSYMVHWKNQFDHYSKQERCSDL

[14] = organism: Homo sapiens; assay: Anti-inflammatory activity in […] cells assessed as inhibition of LPS-stimulated TNFalpha release at 0.5 uM preincubated for 30 mins followed by LPS stimulation and measured after 24 hrs by ELISA; assay type: functional, cell-based
Summary of the method: (§2)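 Confluent BV-2 cells in DMEM preincubated 30 min with compound, tested over 0.5–10 µM, then stimulated with LPS (1.0 µg/mL) for 24 h. Released TNF-α measured by ELISA following kit instructions. Triplicate wells; mean ± SD of three independent experiments.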

[15] = Metal chelating activity assessed as compound-Cu2+ complex formation at 37.5 uM after 30 mins by UV spectrometry method; summary of the method: as §1
[16] = Anti-inflammatory activity in […] cells assessed as inhibition of LPS-stimulated TNFalpha release at 10 uM preincubated for 30 mins followed by LPS stimulation and measured after 24 hrs by ELISA relative to control; assay type: functional; settings: BV-2; summary of the method: as §2
[17] = Effective permeability of the compound in PBS/EtOH at 100 ug/ml after 18 hrs by PAMPA; assay type: ADME; settings: read-out: Peff

For `CCN(CCCCNC(=O)c1cc(O)c(C(=O)NCCCCN(CC)Cc2ccccc2OC)cc1O)Cc1ccccc1OC`, the Activity [1] was 0.97 equiv, the Activity [2] was “Non-Toxic” and the Activity [3] was “Non-Toxic”. For the same molecule, the Activity [4] was “Non-Toxic”, the Activity [5] was “Active” and the IC50 [6] was > 100 µM. For the same molecule, the IC50 [7] was 3.05 µM, the Activity [8] was 77.2% and the inhibition [9] was “Dose-dependent effect”. The Activity [10] was 1.9 molar ratio, the IC50 [11] was 5.12 µM and the inhibition [12] was 96.2%. The IC50 [13] was 0.56 µM, the inhibition [14] was “inactive” and the Activity [15] was “Active”. It also gave an inhibition at 10 µM [16] of 55.3% and a Papp at 18 h, 100 ug/ml [17] of 4.45 ×10⁻⁶ cm/s.
